Calls of active or inactive are those of the source. The rule behind the calls is not given here. Numbered stars: 1 amine (or outer) side, 2 acyl side, 3 side chain; on linkers, the order of the positions; unused ones are H or OH. Square brackets hold non-standard residues; d marks the D form. Side chains are listed from the residue outwards. Peptide text beside a SMILES is read from it. * marks the point of attachment. NMeF = CN[C@@H](Cc1ccccc1)C(=O)O; NH(2-Me-phenyl) = Cc1ccccc1N*; CO = O=C([*:1])[*:2]
Assays:
[1] = target: T1, Cholecystokinin receptor type A (Homo sapiens, UniProt P32238); test: In vitro displacement of [125I]BH-CCK-8 from cDNA of human Cholecystokinin type A receptor expressed in CHO-K1 cells; format: cell-based
T1 sequence (P32238 whole entry): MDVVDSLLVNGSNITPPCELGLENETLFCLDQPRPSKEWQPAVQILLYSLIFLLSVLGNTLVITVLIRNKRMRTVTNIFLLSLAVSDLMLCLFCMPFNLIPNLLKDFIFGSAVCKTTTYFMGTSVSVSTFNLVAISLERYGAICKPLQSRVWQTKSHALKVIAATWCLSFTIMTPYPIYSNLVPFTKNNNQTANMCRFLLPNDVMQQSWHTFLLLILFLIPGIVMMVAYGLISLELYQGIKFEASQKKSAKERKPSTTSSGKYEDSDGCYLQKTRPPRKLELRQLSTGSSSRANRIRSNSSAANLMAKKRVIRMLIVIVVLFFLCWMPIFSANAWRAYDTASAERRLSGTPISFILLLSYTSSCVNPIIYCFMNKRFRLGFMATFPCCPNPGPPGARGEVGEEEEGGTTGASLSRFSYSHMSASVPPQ

Cavia porcellus [2] = organism: Cavia porcellus; test: mCCK-8 contraction induced by 30 uM in vitro, normalized to CCK-8 (1 uM); IA ='inactive'; format: functional
In short: (§1)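 Isolated guinea pig gallbladder. Contraction produced by test compound at 30 μM is expressed relative to CCK-8 (1 μM).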

[3] = target: T2, Gastrin/cholecystokinin type B receptor (Homo sapiens, UniProt P32239)
T2 sequence (P32239 whole entry): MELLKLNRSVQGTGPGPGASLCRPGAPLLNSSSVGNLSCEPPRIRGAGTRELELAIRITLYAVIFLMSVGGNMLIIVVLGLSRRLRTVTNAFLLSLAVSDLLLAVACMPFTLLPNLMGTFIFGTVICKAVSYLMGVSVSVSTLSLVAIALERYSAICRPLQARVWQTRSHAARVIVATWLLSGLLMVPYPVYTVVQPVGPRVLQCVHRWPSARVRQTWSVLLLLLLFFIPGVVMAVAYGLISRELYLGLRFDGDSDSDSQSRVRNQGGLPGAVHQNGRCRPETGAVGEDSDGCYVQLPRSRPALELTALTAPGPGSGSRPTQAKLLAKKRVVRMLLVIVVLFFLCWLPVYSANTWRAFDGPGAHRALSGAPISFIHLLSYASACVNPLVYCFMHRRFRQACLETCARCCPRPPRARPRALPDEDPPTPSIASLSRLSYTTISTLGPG

[4] = target: T2, Gastrin/cholecystokinin type B receptor; test: Compound was evaluated for the [Ca2+] mobilization innstably transfected CHO-K1 cell lines expressing human Cholecystokinin type B receptor; format: cell-based
Cavia porcellus [5] = organism: Cavia porcellus; test: In vitro concentration required to induce contraction of isolated GPGB; format: functional
In short: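 Isolated guinea pig gallbladder contraction. pEC50 (−log EC50 ± SD) assayed in triplicate.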

Rattus norvegicus [6] = test: Compound was evaluated for the dose(ip) required to achieve half-maximal inhibition of feeding at 30 min in rats.; format: functional; details: 0.5 h
In short: (§2)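 Male Long-Evans rats (225–300 g) conditioned 2 weeks to a liquid diet. Animals fasted 100 min, then given test compound ip in propylene glycol (1 mL/kg) followed at once by an oral saline preload (8 mL/kg). Diet offered 20 min later and intake measured at 30 min. ED50 is the dose giving half-maximal inhibition; 8–10 rats per dose, normalized to each rat's pretreatment-day response.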

Rattus norvegicus [7] = test: Compound was evaluated for the maximal reduction in feeding achieved at 1 uM/kg dose(ip); format: functional
In short: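 Conditioned male Long-Evans rats fasted 100 min, dosed ip at 1 μmol/kg in propylene glycol (1 mL/kg), then given an oral saline preload (0.9%, 8 mL/kg). Liquid diet offered 20 min later. Maximal reduction of feeding is the mean of 8–10 animals, normalized to the vehicle pretreatment-day intake.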

[8] = target: T1, Cholecystokinin receptor type A; test: Compound was evaluated for the [Ca2+] mobilization innstably transfected CHO-K1 cell lines expressing human Cholecystokinin type A receptor; format: cell-based
[9] = target: T3, Gastrin/cholecystokinin type B receptor (Homo sapiens) (UniProt P32239)
T3 sequence (whole entry): T2 sequence (P32239 whole entry)

Cavia porcellus [10] = organism: Cavia porcellus; test: The compound was evaluated for contraction as % of CCK-8 maximum against Cholecystokinin type A receptor in guinea pig gallbladder
Cavia porcellus [11] = organism: Cavia porcellus; test: mCCK-8 contraction induced by 30 uM in vitro, normalized to CCK-8 (1 uM); format: functional; in short: as §1
Rattus norvegicus [12] = test: The compound was evaluated for the dose(ip) required to achieve half-maximal inhibition of feeding at 30 min in rats; format: functional; details: 0.5 h; in short: as §2
Rattus norvegicus [13] = test: The compound was evaluated for the maximal reduction in feeding achieved at 1 uM/kg dose(ip); format: functional; details: in the assay text read “0.5 umol/kg” for “1 uM/kg”
Rattus norvegicus [14] = test: Compound was evaluated for the dose(ip) required to achieve half-maximal inhibition of feeding at 30 min in rats; format: functional; details: 0.5 h; in short: as §2
[15] = target: T4, Cholecystokinin receptor type A (Cavia porcellus) (UniProt Q63931); test: The compound was evaluated for the contraction as % of CCK-8 maximum against Cholecystokinin type A receptor in guinea pig gallbladder
T4 sequence (whole entry): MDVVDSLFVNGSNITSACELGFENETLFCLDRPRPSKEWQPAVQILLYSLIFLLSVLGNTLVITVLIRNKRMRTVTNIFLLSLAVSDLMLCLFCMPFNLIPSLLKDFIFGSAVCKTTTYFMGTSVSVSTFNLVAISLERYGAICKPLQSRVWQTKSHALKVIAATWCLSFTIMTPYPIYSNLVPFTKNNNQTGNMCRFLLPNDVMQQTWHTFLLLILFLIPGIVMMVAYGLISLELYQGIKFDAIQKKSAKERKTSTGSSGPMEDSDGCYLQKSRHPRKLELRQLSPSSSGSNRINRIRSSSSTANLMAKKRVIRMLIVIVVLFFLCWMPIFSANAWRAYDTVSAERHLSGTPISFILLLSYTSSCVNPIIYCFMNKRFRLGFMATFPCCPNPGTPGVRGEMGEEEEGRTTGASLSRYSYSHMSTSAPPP

Cavia porcellus [16] = organism: Cavia porcellus; test: mCCK-8 contraction induced by 30 uM in vitro, normalized to CCK-8 (1 uM); IA = 'inactive'; format: functional; in short: as §1
Cavia porcellus [17] = organism: Cavia porcellus; test: The compound was evaluated for the pKB, single dose pA2 against Cholecystokinin type A receptor in guinea pig gallbladder; format: functional
In short: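 Isolated guinea pig gallbladder. Antagonism against CCK-8 is expressed as pKB, a single-dose pA2.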

## Cc1ccccc1NC(=O)NCCCC[C@@H](CNC(=O)CCC(=O)O)NC(=O)[C@](C)(Cc1c[nH]c2ccccc12)NC(=O)OC1C2CC3CC(C2)CC1C3 (stereo not given in full)
[1]
  IC50: 0.724 µM
Cavia porcellus [2]
  Activity: inactive
[3]
  IC50: 7.08 µM

## Cc1ccccc1NC(=O)NCCCC[C@H](CNC(=O)[C@@](C)(Cc1c[nH]c2ccccc12)NC(=O)OC1C2CC3CC(C2)CC1C3)NC(=O)CCC(=O)O (stereo not given in full)
[4]
  EC50: 2.51 µM
[1]
  IC50: 0.012 µM
Cavia porcellus [5]
  EC50: 0.0275 µM
Rattus norvegicus [6]
  ED50: 0.03 µmol/kg
Rattus norvegicus [7]
  Max inhibition: 59%
[8]
  EC50: 0.00316 µM
[3]
  IC50: 0.02 µM
[9]
  pKB: 7.7
Cavia porcellus [10]
  contraction, % of CCK-8 max: 72%

## CSCC[C@H](NC(=O)[C@H](Cc1ccc(OS(=O)(=O)O)cc1)NC(=O)[C@@H](N)CC(=O)O)C(=O)NCC(=O)N[C@@H](Cc1c[nH]c2ccccc12)C(=O)N[C@@H](CCSC)C(=O)N[C@@H](CC(=O)O)C(=O)N[C@@H](Cc1ccccc1)C(N)=O [SINCALIDE]
Cavia porcellus [11]
  Activity: 100%
Rattus norvegicus [12]
  ED50: 0.027 µmol/kg
Rattus norvegicus [13]
  max inhibition: 95%

## Cc1ccccc1NC(=O)NCCCC[C@H](CNC(=O)[C@](C)(Cc1c[nH]c2ccccc12)NC(=O)OC1C2CC3CC(C2)CC1C3)NC(=O)CCC(=O)O (stereo not given in full)
[1]
  IC50: 0.229 µM
Cavia porcellus [5]
  EC50: 0.832 µM
[3]
  IC50: 0.178 µM
Cavia porcellus [10]
  contraction, % of CCK-8 max: 83%

## C[C@](Cc1c[nH]c2ccccc12)(NC(=O)OC1[C@H]2C[C@@H]3C[C@@H](C[C@H]1C3)C2)C(=O)NC[C@H](NC(=O)CCC(=O)O)c1ccccc1 (stereo not given in full) [CI-988]
Cavia porcellus [11]
  Activity: 24%

## CC(=O)N[C@@H](Cc1c[nH]c2ccccc12)C(=O)N[C@@H](CCCCNC(=O)Nc1ccccc1C)C(=O)N[C@@H](CC(=O)O)C(=O)N(C)[C@@H](Cc1ccccc1)C(N)=O (Ac-WK([CO-NH(2-Me-phenyl)])D[NMeF]-NH2)
[1]
  IC50: 0.02 µM
Cavia porcellus [5]
  EC50: 0.00158 µM
Rattus norvegicus [14]
  ED50: 0.01 µmol/kg
Rattus norvegicus [7]
  max inhibition: 67%
[8]
  EC50: 0.00398 µM
[15]
  contraction, % of CCK-8 max: 105%

## Cc1ccccc1NC(=O)NCCCC[C@@H](CNC(=O)CCC(=O)O)NC(=O)[C@@](C)(Cc1c[nH]c2ccccc12)NC(=O)OC1C2CC3CC(C2)CC1C3 (stereo not given in full)
[1]
  IC50: 0.0603 µM
Cavia porcellus [16]
  Activity: inactive
Cavia porcellus [17]
  pKB: 7
[3]
  IC50: 0.224 µM

— ChEMBL document CHEMBL1128527, “Modification of receptor selectivity and functional activity in cholecystokinin peptoid ligands” (J Med Chem, 1995)
